Like-named read-outs stand apart in the source and are kept apart here.
Experiments:
[1] = test system: BACE1 over BACE 2; conditions: radioligand binding assay; cited from earlier work
[2] = test system: CSF Aβ1–40 and Aβ1–42; test: Population PK/PD model of CSF Aβ1–40 and Aβ1–42; parameters: species or system human; conditions: in approximately 50% of subjects, simulated
How it was run: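 Population PK/PD model built on pooled data from both studies: CSF Aβ at baseline plus one steady-state trough value. Indirect-response model in which plasma drug concentration lowers the Aβ production rate. Population PK parameters were fixed. CSF turnover rates were fixed at 0.084/h (Aβ1–40) and 0.12/h (Aβ1–42), taken from a separate serial-CSF study.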

[3] = test system: hERG; conditions: in vitro and in vivo preclinical safety and toxicology studies; cited from earlier work
[4] = type: in vivo, human; conditions: for AUCtau / Cmax / CL/F / Cmin / Rac (observed accumulation ratio) / Vz/F: geometric mean (% CV); for Tmax: median (range); for t1/2: arithmetic mean±SD
How it was run: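 Healthy adults (18–55 y) or older subjects (60–85 y) received oral QD doses for 14 days, fasted on Day 1. Plasma was sampled pre-dose and at 0.5, 1, 2, 4, 8, 12, and 24 h, plus 1.5 h (B8271001) or 6 h (B8271004). Day 14 sampling extended to 120 h. Urine was also collected. Samples were analysed by validated HPLC-MS/MS; plasma LLOQ 0.500 or 5.00 ng/mL, urine LLOQ 0.050 ng/mL. Parameters were derived by non-compartmental analysis.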

[5] = 5 mg QD, Day 14, healthy adults
[6] = 15 mg QD, Day 1, healthy adults
[7] = 15 mg QD, Day 7, healthy adults
[8] = 15 mg QD, Day 14, healthy adults
[9] = 50 mg QD, Day 1, healthy adults
[10] = 50 mg QD, Day 1, healthy older subjects
[11] = 50 mg QD, Day 7, healthy adults
[12] = 50 mg QD, Day 14, healthy adults
[13] = 50 mg QD, Day 14, healthy older subjects
[14] = 50 mg or 125 mg QD, healthy older subjects
[15] = 125 mg QD, Day 1, healthy adults
[16] = 125 mg QD, Day 1, healthy older subjects
[17] = 125 mg QD, Day 7, healthy adults
[18] = 125 mg QD, Day 14, healthy adults

Structure (SMILES): C[C@H]1C[C@H]2CSC(N)=N[C@@]2(c2nc(NC(=O)c3ccc(OC(F)F)cn3)cs2)CO1 [PF-06751979]
- Selectivity for BACE1 over BACE2 [1]: 26.6 fold
- Predicted average reduction of CSF Aβ1–40 and Aβ1–42 at steady state ([2]; 30 mg QD): approximately 60%
- Predicted average reduction of CSF Aβ1–40 and Aβ1–42 at steady state ([2]; 75 mg QD): ~80%
- Predicted average reduction of CSF Aβ1–40 and Aβ1–42 at steady state ([2]; 110 mg QD): ~85%
- hERG inhibition [3]: weak hERG inhibition
- AUCtau ([4]; 5 mg QD, Day 1, healthy adults): 167.7 (18) ng.hr/mL
- Cmax ([4]; 5 mg QD, Day 1, healthy adults): 10.12 (22) ng/mL
- Tmax ([4]; 5 mg QD, Day 1, healthy adults): 3.98 (2.03–12.3) h
- AUCtau ([4]; 5 mg QD, Day 7, healthy adults): 395.2 (20) ng.h/mL
- Cmax ([4]; 5 mg QD, Day 7, healthy adults): 20.68 (22) ng/mL
- Tmax ([4]; 5 mg QD, Day 7, healthy adults): 6.02 (3.95–8.05) h
- t1/2 [4, 5]: 37.15 ± 5.20 h
- AUCtau [4, 5]: 422.2 (20) ng.hr/mL
- CL/F [4, 5]: 197.1 (20) mL/min
- Cmax [4, 5]: 22.41 (23) ng/mL
- Cmin [4, 5]: 12.55 (22) ng/mL
- Rac (observed accumulation ratio) [4, 5]: 2.52 (12)
- Vz/F [4, 5]: 628.7 (18) L
- Tmax [4, 5]: 4.01 (3.98–8.02) h
- AUCtau [4, 6]: 478.8 (20) ng.hr/mL
- Cmax [4, 6]: 28.90 (22) ng/mL
- Tmax [4, 6]: 4.07 (4.00–7.83) h
- AUCtau [4, 7]: 1149 (12) ng.h/mL
- Cmax [4, 7]: 64.34 (12) ng/mL
- Tmax [4, 7]: 4.02 (2.17–8.03) h
- t1/2 [4, 8]: 30.65 ± 3.19 h
- AUCtau [4, 8]: 1152 (13) ng.hr/mL
- CL/F [4, 8]: 216.9 (12) mL/min
- Cmax [4, 8]: 64.63 (14) ng/mL
- Cmin [4, 8]: 32.75 (14) ng/mL
- Rac (observed accumulation ratio) [4, 8]: 2.41 (14)
- Vz/F [4, 8]: 573.2 (12) L
- Tmax [4, 8]: 4.05 (4.02–7.87) h
- AUCtau [4, 9]: 1739 (14) ng.hr/mL
- Cmax [4, 9]: 120.6 (17) ng/mL
- Tmax [4, 9]: 2.99 (1.02–4.07) h
- AUCtau [4, 10]: 1621 (22) ng.hr/mL
- Cmax [4, 10]: 102.9 (25) ng/mL
- Tmax [4, 10]: 4.00 (2.02–7.98) h
- AUCtau [4, 11]: 4181 (20) ng.h/mL
- Cmax [4, 11]: 241.1 (20) ng/mL
- Tmax [4, 11]: 3.83 (1.43–4.07) h
- t1/2 [4, 12]: 37.36 ± 5.91 h
- AUCtau [4, 12]: 4236 (24) ng.hr/mL
- CL/F [4, 12]: 196.9 (24) mL/min
- Cmax [4, 12]: 245.7 (21) ng/mL
- Cmin [4, 12]: 120.4 (25) ng/mL
- Rac (observed accumulation ratio) [4, 12]: 2.43 (15)
- Vz/F [4, 12]: 629.0 (27) L
- Tmax [4, 12]: 3.00 (0.88–8.08) h
- t1/2 [4, 13]: 39.95 ± 3.18 h
- AUCtau [4, 13]: 4505 (20) ng.h/mL
- CL/F [4, 13]: 184.9 (20) mL/min
- Cmax [4, 13]: 256.4 (23) ng/mL
- Cmin [4, 13]: 135.8 (18) ng/mL
- Vz/F [4, 13]: 637.4 (23) L
- Tmax [4, 13]: 4.00 (2.00–4.20) h
- Median Tmax [4, 14]: 4 h
- Steady state achieved by [4, 14]: ≤ 7 days
- AUCtau [4, 15]: 6380 (15) ng.hr/mL
- Cmax [4, 15]: 442.7 (20) ng/mL
- Tmax [4, 15]: 4.00 (2.00–6.03) h
- AUCtau [4, 16]: 5238 (24) ng.hr/mL
- Cmax [4, 16]: 377.1 (30) ng/mL
- Tmax [4, 16]: 4.00 (2.00–4.03) h
- AUCtau [4, 17]: 13810 (16) ng.h/mL
- Cmax [4, 17]: 818.7 (19) ng/mL
- Tmax [4, 17]: 3.00 (2.00–6.00) h
- t1/2 [4, 18]: 30.73 ± 5.75 h
- AUCtau [4, 18]: 13990 (14) ng.hr/mL
- CL/F [4, 18]: 149.0 (14) mL/min
- Cmax [4, 18]: 837.6 (16) ng/mL
- Cmin [4, 18]: 390.3 (18) ng/mL
- Rac (observed accumulation ratio) [4, 18]: 2.19 (11)
- Vz/F [4, 18]: 390.5 (23) L
- Tmax [4, 18]: 4.00 (2.00–12.00) h
- t1/2 ([4]; 125 mg QD, Day 14, healthy older subjects): 40.76 ± 3.90 h

From article PMC6839502 (Journal of Alzheimer's Disease, 2019)
